Calls of active or inactive are those of the source. The rule behind the calls is not given here.
How the values were obtained:
[1] = target: T1, D(3) dopamine receptor (Homo sapiens, UniProt P35462); experiment: Displacement of [3H]N-methylspiperone from human D3 receptor expressed in HEK293 cell membranes measured after 60 mins by scintillation counting method
In short: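 HEK293 cells stably expressing human D3R; membranes in EBSS buffer pH 7.4, stored at −80 °C. 20 μg protein/well with 0.4 nM [3H]N-methylspiperone (final), half-log dilutions in 30% DMSO, in triplicate. 60 min at room temperature, then GF/B filtration. Nonspecific binding with 10 μM (+)-butaclamol.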

[2] = target: T2, D(4) dopamine receptor (Homo sapiens, UniProt P21917); experiment: Displacement of [3H]N-methylspiperone from human D4.4 receptor expressed in HEK293 cell membranes measured after 60 mins by scintillation counting method
T2 sequence (P21917 whole entry): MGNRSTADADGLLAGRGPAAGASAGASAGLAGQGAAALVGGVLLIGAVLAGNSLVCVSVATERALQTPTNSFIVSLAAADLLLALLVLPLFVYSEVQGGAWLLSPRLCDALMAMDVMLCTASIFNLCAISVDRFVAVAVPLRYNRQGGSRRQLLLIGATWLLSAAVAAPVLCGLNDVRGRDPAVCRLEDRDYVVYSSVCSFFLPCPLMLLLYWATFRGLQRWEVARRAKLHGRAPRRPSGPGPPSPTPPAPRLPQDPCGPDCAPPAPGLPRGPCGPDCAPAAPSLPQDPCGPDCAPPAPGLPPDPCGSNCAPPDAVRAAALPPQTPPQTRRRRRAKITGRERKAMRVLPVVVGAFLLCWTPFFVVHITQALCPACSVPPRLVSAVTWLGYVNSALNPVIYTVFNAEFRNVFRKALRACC
In short: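 Frozen HEK293 membranes stably expressing human D4.4R (30 μg/well) in EBSS-bicarbonate buffer, pH 7.4, were incubated with 0.4 nM [3H]N-methylspiperone and half-log compound dilutions (30% DMSO vehicle) for 60 min at room temperature. Nonspecific binding was defined by 10 μM (+)-butaclamol. Samples were filtered on GF/B filters and counted by scintillation.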

[3] = target: T3, D(2) dopamine receptor (Homo sapiens, UniProt P14416); experiment: Agonist activity at human D2L receptor expressed in CHOK1 cells assessed as inhibition of forskolin-induced cAMP accumulation measured after 30 mins by Eu-cAMP tracer based TR-FRET assay relative to dopamine; format: cell-based; conditions: 0.5 h
T3 sequence (P14416 whole entry): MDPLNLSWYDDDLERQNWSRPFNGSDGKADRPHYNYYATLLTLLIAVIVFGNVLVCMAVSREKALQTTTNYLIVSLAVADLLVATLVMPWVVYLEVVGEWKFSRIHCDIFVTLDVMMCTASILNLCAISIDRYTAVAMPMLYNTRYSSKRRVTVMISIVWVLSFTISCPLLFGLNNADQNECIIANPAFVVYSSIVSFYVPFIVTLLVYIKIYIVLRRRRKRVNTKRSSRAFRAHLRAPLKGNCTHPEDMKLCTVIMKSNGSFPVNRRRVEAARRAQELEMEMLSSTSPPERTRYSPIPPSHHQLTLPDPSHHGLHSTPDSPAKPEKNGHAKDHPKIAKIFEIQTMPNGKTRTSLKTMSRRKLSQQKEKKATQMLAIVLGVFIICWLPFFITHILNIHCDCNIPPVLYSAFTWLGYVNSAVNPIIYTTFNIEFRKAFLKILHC

[4] = target: T3, D(2) dopamine receptor; experiment: Antagonist activity at human D2L receptor expressed in CHOK1 cells assessed as suppression of dopamine-induced inhibition of forskolin-stimulated cAMP accumulation measured after 30 mins by Eu-cAMP tracer based TR-FRET assay relative to dopamine; format: cell-based; conditions: 0.5 h
[5] = target: T4, D(4) dopamine receptor (Homo sapiens) (UniProt P21917); experiment: Agonist activity at human D4 receptor expressed in CHOK1 cells assessed as inhibition of forskolin-induced cAMP accumulation measured after 30 mins by Eu-cAMP tracer based TR-FRET assay relative to dopamine; format: functional, cell-based
T4 sequence (whole entry): T2 sequence (P21917 whole entry)
In short: (§1)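 LANCE Ultra TR-FRET cAMP assay in CHO-K1 cells stably expressing human D2R long isoform or D4R. Cells were plated in HBSS/5 mM HEPES/0.2 μM metabisulfite, then immediately given compound plus forskolin (10 μM final) for 30 min at room temperature. Eu-cAMP tracer and ULight-anti-cAMP were added for 2 h in the dark. Values are % of maximal dopamine signal, nonlinear regression of triplicate runs, n = 3–4.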

[6] = target: T2, D(4) dopamine receptor; experiment: Agonist activity at human D4 receptor expressed in CHOK1 cells assessed as inhibition of forskolin-induced cAMP accumulation measured after 30 mins by Eu-cAMP tracer based TR-FRET assay; format: functional, cell-based; in short: as §1
[7] = target: T4, D(4) dopamine receptor (Homo sapiens); experiment: Antagonist activity at human D4 receptor expressed in CHOK1 cells assessed as suppression of dopamine-induced inhibition of forskolin-stimulated cAMP accumulation measured after 30 mins by Eu-cAMP tracer based TR-FRET assay relative to dopamine; format: functional, cell-based; set-up: concentration or dose not given beside the values
[8] = target: T2, D(4) dopamine receptor; experiment: Antagonist activity at human D4 receptor expressed in CHOK1 cells assessed as suppression of dopamine-induced inhibition of forskolin-stimulated cAMP accumulation measured after 30 mins by Eu-cAMP tracer based TR-FRET assay; format: functional, cell-based
[9] = target: T3, D(2) dopamine receptor; experiment: Agonist activity at human D2L receptor expressed in CHOK1 cells assessed as induction of beta-arrestin recruitment measured after 90 mins by luminescence assay relative to control; format: cell-based
In short: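 PathHunter enzyme-complementation assay in CHO-K1 cells stably expressing human D2R long isoform, seeded 2625 cells/well and incubated overnight. Compounds diluted in PBS with 0.2 μM sodium metabisulfite, tested at multiple concentrations, 90 min at 37 °C. Detection reagent then 45–60 min at room temperature, luminescence read. Normalized to maximal dopamine response. Nonlinear regression of triplicate runs, n = 3–4.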

[10] = target: T3, D(2) dopamine receptor; experiment: Antagonist activity at human D2L receptor expressed in CHOK1 cells assessed as inhibition of dopamine-induced beta-arrestin recruitment measured after 90 mins by luminescence assay; format: cell-based
In short: (§2)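 Antagonist-mode PathHunter β-arrestin assay in CHO-K1 cells stably expressing human D2R long isoform or D3R, seeded overnight. Compound dilutions in PBS with 0.2 μM metabisulfite were co-incubated with an EC80 dopamine concentration for 90 min at 37 °C. Detection reagent was added for 45–60 min at room temperature, then luminescence was read. Values are % of dopamine EC80 response, from nonlinear regression of triplicate runs, n = 3–4.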

[11] = target: T1, D(3) dopamine receptor; experiment: Agonist activity at human D3 receptor expressed in CHOK1 cells assessed as induction of beta-arrestin recruitment measured after 90 mins by luminescence assay; format: cell-based
In short: (§3)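 PathHunter enzyme-complementation assay in CHO-K1 cells stably expressing human D2R long isoform, D3R or D4R, seeded overnight in Ham's F12/10% FBS. Compounds were diluted in PBS with 0.2 μM sodium metabisulfite and applied at multiple concentrations for 90 min at 37 °C. Detection reagent was added for 45–60 min at room temperature, then luminescence was read. Values are % of maximal dopamine response, from nonlinear regression of triplicate runs, mean ± SEM, n = 3–4.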

[12] = target: T1, D(3) dopamine receptor; experiment: Antagonist activity at human D3 receptor expressed in CHOK1 cells assessed as inhibition of dopamine-induced beta-arrestin recruitment measured after 90 mins by luminescence assay; format: cell-based; in short: as §2
[13] = target: T4, D(4) dopamine receptor (Homo sapiens); experiment: Agonist activity at human D4 receptor expressed in CHOK1 cells assessed as induction of beta-arrestin recruitment measured after 90 mins by luminescence assay relative to control; format: cell-based; in short: as §3
[14] = target: T2, D(4) dopamine receptor; experiment: Agonist activity at human D4 receptor expressed in CHOK1 cells assessed as induction of beta-arrestin recruitment measured after 90 mins by luminescence assay; format: cell-based; in short: as §3
[15] = target: T4, D(4) dopamine receptor (Homo sapiens); experiment: Antagonist activity at human D4 receptor expressed in CHOK1 cells assessed as inhibition of dopamine-induced beta-arrestin recruitment measured after 90 mins by luminescence assay relative to control; format: cell-based; set-up: concentration or dose not given beside the values
[16] = target: T2, D(4) dopamine receptor; experiment: Antagonist activity at human D4 receptor expressed in CHOK1 cells assessed as inhibition of dopamine-induced beta-arrestin recruitment measured after 90 mins by luminescence assay; format: cell-based; conditions: read-out: IC50
[17] = target: T2, D(4) dopamine receptor; experiment: Displacement of [3H](R)-(+)-7-OH-DPAT from human D4.4 receptor expressed in HEK293 cell membranes measured after 90 mins by scintillation counting method
In short: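 HEK293 cells stably expressing human D4.4R; membranes used fresh in 50 mM Tris, 10 mM MgCl2, 1 mM EDTA, pH 7.4. 60 μg protein/well with 3 nM [3H]-(R)-(+)-7-OH-DPAT (final), half-log dilutions in 30% DMSO, in triplicate. 90 min at room temperature, then GF/B filtration. Nonspecific binding with 10 μM (+)-butaclamol.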

[18] = target: T1, D(3) dopamine receptor; experiment: Agonist activity at human D3 receptor expressed in CHOK1 cells assessed as induction of beta-arrestin recruitment measured after 90 mins by luminescence assay relative to control; format: cell-based; in short: as §3
[19] = target: T1, D(3) dopamine receptor; experiment: Antagonist activity at human D3 receptor expressed in CHOK1 cells assessed as inhibition of dopamine-induced beta-arrestin recruitment measured after 90 mins by luminescence assay relative to control; format: cell-based; in short: as §2
[20] = target: T1, D(3) dopamine receptor; experiment: Displacement of [3H](R)-(+)-7-OH-DPAT from human D3 receptor expressed in HEK293 cell membranes measured after 90 mins by scintillation counting method
In short: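 Fresh HEK293 hD3R membranes (40 μg/well) in 50 mM Tris, 10 mM MgCl2, 1 mM EDTA, pH 7.4 were incubated with 0.5 nM [3H]-(R)-(+)-7-OH-DPAT and half-log compound dilutions in 30% DMSO for 90 min at room temperature. Nonspecific binding was defined with 10 μM (+)-butaclamol. Samples were filtered on PEI-soaked GF/B filters and counted by scintillation.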

[21] = target: D(1A) dopamine receptor (Homo sapiens) (UniProt P21728); experiment: Agonist activity at D1 receptor (unknown origin) stably expressed in CHOK1 cells assessed as induction of beta-arrestin recruitment measured after 90 mins by luminescence assay; format: cell-based
Sequence of D(1A) dopamine receptor (Homo sapiens) (P21728 whole entry): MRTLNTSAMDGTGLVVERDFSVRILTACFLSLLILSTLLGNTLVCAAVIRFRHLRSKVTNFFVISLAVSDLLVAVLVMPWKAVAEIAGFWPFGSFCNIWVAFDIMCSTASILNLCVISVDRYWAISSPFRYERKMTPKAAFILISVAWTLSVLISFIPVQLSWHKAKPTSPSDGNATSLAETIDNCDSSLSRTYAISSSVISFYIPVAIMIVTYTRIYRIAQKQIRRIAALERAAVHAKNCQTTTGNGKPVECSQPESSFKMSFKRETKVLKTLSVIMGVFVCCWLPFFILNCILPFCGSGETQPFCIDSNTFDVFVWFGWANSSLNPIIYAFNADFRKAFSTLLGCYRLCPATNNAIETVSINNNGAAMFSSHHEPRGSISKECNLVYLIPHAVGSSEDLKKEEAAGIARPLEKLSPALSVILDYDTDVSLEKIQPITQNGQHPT

[22] = target: D(1B) dopamine receptor (Homo sapiens) (UniProt P21918); experiment: Agonist activity at D5 receptor (unknown origin) stably expressed in CHOK1 cells assessed as induction of beta-arrestin recruitment measured after 90 mins by luminescence assay; format: cell-based
Sequence of D(1B) dopamine receptor (Homo sapiens) (P21918 whole entry): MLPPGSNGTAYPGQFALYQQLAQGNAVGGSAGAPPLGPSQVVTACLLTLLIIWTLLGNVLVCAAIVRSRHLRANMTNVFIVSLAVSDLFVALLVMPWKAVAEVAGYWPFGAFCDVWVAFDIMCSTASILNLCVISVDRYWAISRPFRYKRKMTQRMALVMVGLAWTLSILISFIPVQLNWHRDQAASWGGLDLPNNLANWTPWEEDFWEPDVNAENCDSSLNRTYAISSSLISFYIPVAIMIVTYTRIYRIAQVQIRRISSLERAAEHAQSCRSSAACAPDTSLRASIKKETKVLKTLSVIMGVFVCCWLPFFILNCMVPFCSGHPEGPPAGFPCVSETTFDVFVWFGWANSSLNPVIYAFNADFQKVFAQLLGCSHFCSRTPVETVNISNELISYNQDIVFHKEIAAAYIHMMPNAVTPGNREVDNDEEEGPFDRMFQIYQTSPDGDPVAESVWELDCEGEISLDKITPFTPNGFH

[23] = target: D(1A) dopamine receptor (Homo sapiens) (UniProt P21728); experiment: Antagonist activity at D1 receptor (unknown origin) stably expressed in CHOK1 cells assessed as inhibition of dopamine-induced beta-arrestin recruitment measured after 90 mins by luminescence assay; format: cell-based
[24] = target: D(1B) dopamine receptor (Homo sapiens) (UniProt P21918); experiment: Antagonist activity at D5 receptor (unknown origin) stably expressed in CHOK1 cells assessed as inhibition of dopamine-induced beta-arrestin recruitment measured after 90 mins by luminescence assay; format: cell-based
[25] = target: T3, D(2) dopamine receptor; experiment: Agonist activity at human D2L receptor expressed in CHOK1 cells assessed as inhibition of forskolin-induced cAMP accumulation measured after 30 mins by Eu-cAMP tracer based TR-FRET assay; format: cell-based; in short: as §1
[26] = target: T3, D(2) dopamine receptor; experiment: Agonist activity at human D2L receptor expressed in CHOK1 cells assessed as induction of beta-arrestin recruitment measured after 90 mins by luminescence assay; format: cell-based; in short: as §3
[27] = target: T3, D(2) dopamine receptor; experiment: Antagonist activity at human D2L receptor expressed in CHOK1 cells assessed as inhibition of dopamine-induced beta-arrestin recruitment measured after 90 mins by luminescence assay relative to control; format: cell-based; in short: as §2

T1 sequence (P35462 whole entry): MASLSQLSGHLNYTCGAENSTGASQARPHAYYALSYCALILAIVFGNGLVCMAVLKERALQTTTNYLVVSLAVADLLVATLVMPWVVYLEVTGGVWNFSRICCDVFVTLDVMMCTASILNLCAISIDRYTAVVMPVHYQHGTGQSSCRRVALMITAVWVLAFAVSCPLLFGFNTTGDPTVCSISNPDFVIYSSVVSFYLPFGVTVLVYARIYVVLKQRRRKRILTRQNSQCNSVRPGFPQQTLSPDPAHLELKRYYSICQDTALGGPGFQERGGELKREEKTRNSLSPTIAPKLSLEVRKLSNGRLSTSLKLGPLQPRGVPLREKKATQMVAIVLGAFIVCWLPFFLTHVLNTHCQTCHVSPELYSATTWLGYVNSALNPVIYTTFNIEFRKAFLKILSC

Compound	Ki [1] [µM]	Ki [2] [µM]	Emax [3] [%]	inhibition (INH) [4] [%]	Emax [5] [%]	EC50 ([6]; read-out: EC50) [µM]	inhibition [7] [%]	IC50 [8] [µM]	Emax [9] [%]	IC50 [10]	EC50 ([11]; read-out: EC50) [µM]	IC50 [12]	Emax [13] [%]	EC50 ([14]; read-out: EC50) [µM]	inhibition [15] [%]	IC50 [16] [µM]	Ki [17] [µM]	Emax [18] [%]	inhibition [19]	also measured
O=C(CN1CCN(c2ccccn2)CC1)Nc1cccnc1	> 50	6.41	38.6	100	47.3	1.07	100	86.5	21.3	Not Active	2.8	Not Active	19	2.66	100	25.8	–	–	–	–
CCc1cccc(NC(=O)CN2CCN(c3ccccn3)CC2)c1	–	0.0679	18.8	88	58	0.0287	58.4	1.31	18.7	–	–	–	26.2	0.133	59.7	0.37	0.00223	44.7	100%	–
Cc1cccc(NC(=O)CN2CCN(c3ncccn3)CC2)c1	> 10	0.318	54.4	–	64.6	0.0034	45	0.463	39.6	–	5.58	–	24.7	0.278	80.6	0.197	0.00566	58.4	inactive	Ki [20]: 5.99 µM; IC50 ([12]; read-out: IC50): > 100 µM; Activity [21]: inactive; Activity [22]: inactive; inhibition [23]: inactive; inhibition [24]: inactive
O=C(CN1CCN(c2ccc(Cl)cn2)CC1)Nc1cncnc1	> 50	> 50	–	76.2	–	–	–	> 100	–	Not Active	–	Not Active	–	–	–	> 100	–	–	–	EC50 [25]: Not Active; EC50 [6]: Not Active; EC50 [26]: Not Active; INH [27]: Not Active; EC50 [11]: Not Active; EC50 [14]: Not Active
